Common to all, as to format: functional, Mus musculus
Conditions in all cases: route intraperitoneal

Experiment [1] has as its system L1210 (1565). Description: Antitumor activity against L-1210 leukemia cell line in BDF1 mice after injecting 0.125 mg/kg ip dose. Summed up:
(§1)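 Female BDF1 mice received 10⁵ viable L-1210 ascites cells ip. Aqueous test compound was given ip starting the same day, daily five times a week for 4 weeks or until death, with five mice per dose. Read-out was T/C, the mean survival time of treated mice over untreated controls. Mice alive at 4 weeks were counted as long-term survivors.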

Experiment [2] concerns P388. Description: Antitumor activity against P-388 leukemia cell line in BDF1 mice after injecting 0.38 mg/kg ip dose.
The test system of experiment [3] is L1210 (1565). Description: Antitumor activity against L-1210 leukemia cell line in BDF1 mice after injecting 0.5 mg/kg ip dose. The essentials: as §1
Experiment [4] concerns P388. Description: Antitumor activity against P-388 leukemia cell line in BDF1 mice after injecting 4 mg/kg ip dose.
In experiment [5] the test system is L1210 (1565). Description: Antitumor activity against L-1210 leukemia cell line in BDF1 mice after injecting 2 mg/kg ip dose. Summed up: as §1
The test system of experiment [6] is L1210 (1565). Description: Antitumor activity against L-1210 leukemia cell line in BDF1 mice after injecting 0.1 mg/kg ip dose. The essentials: as §1
Experiment [7] deals with P388. Description: Antitumor activity against P-388 leukemia cell line in BDF1 mice after injecting 6.25 mg/kg ip dose.
The test system of experiment [8] is L1210 (1565). Description: Antitumor activity against L-1210 leukemia cell line in BDF1 mice after injecting 0.05 mg/kg ip dose. The essentials:
as §1

The test system of experiment [9] is P388. Description: Antitumor activity against P-388 leukemia cell line in BDF1 mice after injecting 2.4 mg/kg ip dose.
Experiment [10] relates to P388. Description: Antitumor activity against P-388 leukemia cell line in BDF1 mice after injecting 3.0 mg/kg ip dose.
For experiment [11], the system named is L1210 (1565). Description: Antitumor activity against L-1210 leukemia cell line in BDF1 mice after injecting 0.25 mg/kg ip dose. Summed up:
as §1

For experiment [12], the system named is L1210 (1565). Description: Antitumor activity against L-1210 leukemia cell line in BDF1 mice after injecting 8 mg/kg ip dose. The essentials: as §1
For experiment [13], the system named is L1210 (1565). Description: Antitumor activity against L-1210 leukemia cell line in BDF1 mice after injecting 16 mg/kg ip dose. The essentials: as §1
The test system of experiment [14] is L1210 (1565). Description: Antitumor activity against L-1210 leukemia cell line in BDF1 mice after injecting 4 mg/kg ip dose. Summed up:
as §1

The test system of experiment [15] is P388. Description: Antitumor activity against P-388 leukemia cell line in BDF1 mice after injecting 8.0 mg/kg ip dose.
The subject of experiment [16] is L1210 (1565). Description: Antitumor activity against L-1210 leukemia cell line in BDF1 mice after injecting 2.0 mg/kg ip dose. The essentials:
as §1

For the compound `C[C@@H]1OC(O[C@H]2C[C@](O)(CO)Cc3c(O)c4c(c(O)c32)C(=O)c2ccccc2C4=O)C[C@H](N)[C@H]1O.Cl` (stereo not given in full), the values for the T/C in the experiment with L1210 (1565) [1] and in the experiment with P388 [2] were 340% and 174%, respectively.

On to `CC[C@@]1(O)Cc2c(O)c3c(c(O)c2[C@@H](O[C@H]2C[C@H](N)[C@@H](O)[C@H](C)O2)C1)C(=O)c1ccccc1C3=O.Cl`, for which the T/C with L1210 (1565) [3] is given as 460%; in the experiment with P388 [4], 184%. In the experiment with L1210 (1565) [5], `C[C@@H]1O[C@@H](O[C@H]2C[C@@](C)(O)Cc3c(O)c4c(c(O)c32)C(=O)c2ccccc2C4=O)C[C@@H](N)[C@H]1O.Cl` returned a T/C of 470%. `CC(=O)[C@]1(O)Cc2c(O)c3c(c(O)c2[C@@H](O[C@H]2C[C@@H](N)[C@@H](O)[C@H](C)O2)C1)C(=O)c1ccccc1C3=O.Cl` displayed a T/C with L1210 (1565) [3] of 240%. `C[C@@H]1OC(O[C@H]2C[C@](O)(CO)Cc3c(O)c4c(c(O)c32)C(=O)c2ccccc2C4=O)C[C@H](N)[C@@H]1O.Cl` (stereo not given in full) returned a T/C with L1210 (1565) [6] of 230%.

With `C[C@@H]1O[C@@H](O[C@H]2C[C@](O)([C@@H](C)O)Cc3c(O)c4c(c(O)c32)C(=O)c2ccccc2C4=O)C[C@@H](N)[C@@H]1O.Cl`, the T/C in the experiment with L1210 (1565) [1] is 250%. Consider `C[C@@H]1O[C@@H](O[C@H]2C[C@@](C)(O)Cc3c(O)c4c(c(O)c32)C(=O)c2ccccc2C4=O)C[C@@H](N)[C@@H]1O.Cl`, for which the results for the T/C with L1210 (1565) [3] and in the experiment on P388 [7] were 400% and 192%, respectively.

For `CC(=O)[C@]1(O)Cc2c(O)c3c(c(O)c2[C@@H](O[C@H]2C[C@@H](N)[C@H](O)[C@H](C)O2)C1)C(=O)c1ccccc1C3=O.Cl`, the T/C in the experiment with L1210 (1565) [8] is listed as 230%; with P388 [9] it was 174%.

`CC[C@@]1(O)Cc2c(O)c3c(c(O)c2[C@@H](O[C@H]2C[C@H](N)[C@H](O)[C@H](C)O2)C1)C(=O)c1ccccc1C3=O.Cl`: the results for the T/C in the experiment with L1210 (1565) [3] and with P388 [10] were 420% and 155%, respectively. `CC1OC(O[C@H]2C[C@](O)(CCO)Cc3c(O)c4c(c(O)c32)C(=O)c2ccccc2C4=O)CC(N)C1O.Cl` (stereo not given in full) yielded a T/C with L1210 (1565) [11] of 450%.

In the experiment with L1210 (1565) [12], `CC1OC(O[C@H]2C[C@](O)(C(=O)NOCc3ccccc3)Cc3c(O)c4c(c(O)c32)C(=O)c2ccccc2C4=O)CC(N)C1O.Cl` (stereo not given in full) displayed a T/C of 100%. Compound `COC1C(N)CC(O[C@H]2C[C@](O)(C(C)=O)Cc3c(O)c4c(c(O)c32)C(=O)c2ccccc2C4=O)OC1C.Cl` (stereo not given in full) showed a T/C in the experiment with L1210 (1565) [11] of 230%. On to `CC1OC(O[C@H]2C[C@](O)(C(=O)N(C)c3ccccc3)Cc3c(O)c4c(c(O)c32)C(=O)c2ccccc2C4=O)CC(N)C1O.Cl` (stereo not given in full), for which the T/C with L1210 (1565) [13] is 120%. In the experiment on L1210 (1565) [1], `COC1C(N)CC(O[C@H]2C[C@](O)(CO)Cc3c(O)c4c(c(O)c32)C(=O)c2ccccc2C4=O)OC1C.Cl` (stereo not given in full) came in with a T/C of 350%. In the experiment on L1210 (1565) [13], `CC1OC(O[C@H]2C[C@](O)(C(=O)Nc3ccccc3)Cc3c(O)c4c(c(O)c32)C(=O)c2ccccc2C4=O)CC(N)C1O.Cl` (stereo not given in full) had a T/C of 120%. `CC1CC(N)CC(O[C@H]2C[C@](O)(CO)Cc3c(O)c4c(c(O)c32)C(=O)c2ccccc2C4=O)O1.Cl` (stereo not given in full): in the experiment on L1210 (1565) [1], the T/C came to 280%. `CC1OC(O[C@H]2C[C@](O)(C(=O)NCc3ccccc3)Cc3c(O)c4c(c(O)c32)C(=O)c2ccccc2C4=O)CC(N)C1O.Cl` (stereo not given in full) displayed a T/C in the experiment with L1210 (1565) [14] of 130%.

In the experiment on L1210 (1565) [5], `CCCNC(=O)[C@]1(O)Cc2c(O)c3c(c(O)c2[C@@H](OC2CC(N)C(O)C(C)O2)C1)C(=O)c1ccccc1C3=O.Cl` (stereo not given in full) showed a T/C of 120%. As for `C[C@@H]1O[C@@H](O[C@H]2C[C@](O)([C@H](C)O)Cc3c(O)c4c(c(O)c32)C(=O)c2ccccc2C4=O)C[C@@H](N)[C@@H]1O.Cl` (stereo in doubt; 25), in the experiment with L1210 (1565) [1] (0.125 mg/kg), the T/C was found to be 220%.

`C[C@@H]1O[C@@H](O[C@H]2C[C@](O)([C@H](C)O)Cc3c(O)c4c(c(O)c32)C(=O)c2ccccc2C4=O)C[C@@H](N)[C@@H]1O.Cl` (stereo in doubt; 35) displayed a T/C in the experiment with L1210 (1565) [1] (0.125 mg/kg) of 270%.

`C[C@@H]1O[C@@H](O[C@H]2C[C@](O)([C@H](C)O)Cc3c(O)c4c(c(O)c32)C(=O)c2ccccc2C4=O)C[C@@H](N)[C@@H]1O.Cl` (stereo in doubt; 36) yielded a T/C in the experiment with L1210 (1565) [1] (0.125 mg/kg) of 360%. On to `COc1cccc2c1C(=O)c1c(O)c3c(c(O)c1C2=O)C[C@@](O)(C(C)=O)C[C@@H]3O[C@H]1C[C@H](N)[C@H](O)[C@H](C)O1` [DAUNORUBICIN], for which the figures for the T/C in the experiment with L1210 (1565) [3] and in the experiment with P388 [15] were 290% and 143%, respectively. For the compound `COc1cccc2c1C(=O)c1c(O)c3c(c(O)c1C2=O)C[C@@](O)(C(=O)CO)C[C@@H]3O[C@H]1C[C@H](N)[C@H](O)[C@H](C)O1` [DOXORUBICIN], the T/C with L1210 (1565) [16] is listed as 330%; with P388 [15], 174%.

For the origin of these results see ChEMBL document CHEMBL1124896, “Synthesis and antitumor activity of novel 4-demethoxyanthracyclines” (1990).
